# PubChem BioAssay AID504392 (Broad Institute, 2011)
# Active and inactive are the calls of the source.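 Rule for the calls: active = fitted curve rising past 10% caspase activation at or below the top valid dose; inactive = activity opposite to the expected rise, or the rest.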
# Experiment: caspase activation in wild-type MEFs, dose response, counter-screen for Bcl2-A1 inhibitor project, cell-based, wild-type MEF, caspase luminescence, dry powder, set 2 (AID 504392)
# Method in brief: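 test system = wild-type mouse embryonic fibroblasts, not A1–BIM primed | buffer or medium = RPMI-1640, 10% FBS | times = 3 h compound at 37 °C, 1 h reagent at RT | signal = luminescence with CaspaseGlo caspase reagent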
structure (smiles),measurement,value
C/C1=C/C(=O)O[C@@H]2C[C@@H](CC[C@H](C)/C=C\CC1)O[C@@](O)(C1CSC(=O)N1)C2 (stereo partly specified),outcome,inactive
